Screening results: PubChem BioAssay, several laboratories
CSN deneddyl inh – inhibitors of CSN-mediated cullin deneddylation, primary screen, biochemical, fluorescence polarization, uHTS. Purified CSN, SCF-Nedd8-OG deneddylation. inhibition, % at 12.5 µM. 360,000 compounds, 0.38% hits. AID 651999, 2013;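 active = pattern-corrected inhibition above about 35%, with an unprinted fluorescence ratio check between 0.5 and 1.5, limit read from the data, passing the limit was not always enough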
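Test system: purified human Csn5 enzyme expressed in HEK293T cells. Amount: 0.24 nM enzyme. Reagent: SCFSkp2-Nedd8OG substrate at 10 nM final. Schedule: 90 min incubation of compound, enzyme and substrate at room temperature. Detection: fluorescence polarization. Read-out: % inhibition of substrate cleavage by Csn5.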
ATG4B inhibitor – ATG4B protease inhibitors, primary screen, biochemical, fluorescence, uHTS | inhibition, % at 8.33 µM | Cysteine protease ATG4B (Homo sapiens), Q9Y4P1 | 340,000 compounds, 0.51% hits | ATG4B cleavage of LC3-PLA2, NBD-HPC fluorescence, 1 h; in the data active = inhibition above about 40%
MBD2 DNA inh – inhibitors of MBD2 binding to methylated DNA, primary screen, biochemical, TR-FRET, DNA-binding domain, human | MBD2 binding to methylated oligonucleotide | inhibition, % at 4.4 µM | 370,000 compounds, 0.31% hits; in the data active = inhibition above about 13%
UHRF1 binding – UHRF1 methylated DNA binding inhibitors, primary screen, counter-screen for MBD2 inhibitor project, biochemical, TR-FRET, human UHRF1, single concentration. UHRF1 binding to methylated oligo. inhibition, % at 4.4 µM. 370,000 compounds, 0.75% hits; in the data active = inhibition above about 21%;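 also: UHRF1 SRA domain binding a hemimethylated CpG hairpin DNA probe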
Target sequence (Q96T88 whole entry, looked up, the tested form may be a part): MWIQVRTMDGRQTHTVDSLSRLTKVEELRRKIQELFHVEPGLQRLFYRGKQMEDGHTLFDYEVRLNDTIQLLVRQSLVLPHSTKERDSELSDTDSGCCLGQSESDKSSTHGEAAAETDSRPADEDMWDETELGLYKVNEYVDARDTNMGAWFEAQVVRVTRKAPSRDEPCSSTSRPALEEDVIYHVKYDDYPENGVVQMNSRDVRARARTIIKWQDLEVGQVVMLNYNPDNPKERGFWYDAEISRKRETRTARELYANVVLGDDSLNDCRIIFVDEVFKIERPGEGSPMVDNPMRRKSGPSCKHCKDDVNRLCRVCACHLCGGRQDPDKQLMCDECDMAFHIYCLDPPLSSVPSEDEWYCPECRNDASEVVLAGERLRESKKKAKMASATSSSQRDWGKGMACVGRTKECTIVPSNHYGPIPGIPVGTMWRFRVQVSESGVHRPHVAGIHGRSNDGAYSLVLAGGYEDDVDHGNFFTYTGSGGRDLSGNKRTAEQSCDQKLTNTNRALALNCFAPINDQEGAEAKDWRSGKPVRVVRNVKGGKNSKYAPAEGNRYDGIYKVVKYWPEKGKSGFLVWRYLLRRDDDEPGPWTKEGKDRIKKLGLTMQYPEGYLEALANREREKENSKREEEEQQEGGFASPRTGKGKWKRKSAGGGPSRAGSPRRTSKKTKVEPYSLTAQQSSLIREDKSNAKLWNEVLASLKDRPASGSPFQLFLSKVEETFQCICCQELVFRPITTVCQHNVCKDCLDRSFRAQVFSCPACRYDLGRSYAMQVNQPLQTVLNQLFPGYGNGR
rCAG binder – binders of r(CAG) RNA repeats, primary screen, biochemical, fluorescence; inhibition, % at 3 µM; r(CAG) RNA repeat, TO-PRO-1 dye displacement fluorescence; AID 651821, 2012; 370,000 compounds, 1.3% hits;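 active = inhibition above the plate cutoff, the mean of all test compounds on that plate plus 3 SD, cut at about 35% in these data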;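 also: higher means more dye released from RNA so lower well fluorescence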
LEDGF integ inh – blockers of LEDGF/p75-dependent integrase strand transfer – biochemical, TR-FRET, high throughput, primary screen | HIV-1 integrase (with human LEDGF/p75) | TR-FRET IN-LEDGF/p75 DNA integration, Eu/Cy5 | inhibition, % at 3.7 µM | 370,000 compounds, 0.64% hits;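 active = inhibition above the screen-wide mean plus 3 SD, cut at about 13% in these data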;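 also: signal is the Cy5 over europium emission ratio at 671 and 618 nm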
CSN deneddyl val – Csn5 deneddylation inhibitors, confirmation, biochemical, fluorescence polarization, single concentration, SCF-Nedd8OG substrate; shares compounds with CSN deneddyl inh; Csn5 deneddylation of SCF-Nedd8OG, 90 min; inhibition, % at 16.6 µM; 540 compounds, 62% hits; in the data active = inhibition above about 50%
MMP-2 counter – MMP-2 protease inhibition counter-screen, confirmation, counter-screen for CSN deneddylation inhibitor project, biochemical, fluorescence, single concentration; 540 compounds, 33% hits; recombinant MMP-2, FRET substrate fluorescence, 60 min; inhibition, % at 16.6 µM; shares compounds with CSN deneddyl inh;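 active = corrected plate-normalized z-score of 5 or more, or -5 or less, or inhibition of 15% or more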
Thrombin cntr – blocks bovine thrombin in a CSN deneddylation counter-screen | shares compounds with CSN deneddyl inh | bovine thrombin cleavage of Ub4-pepOG, fluorescence polarization | inhibition, % at 16.6 µM | 540 compounds, 49% hits;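 active = inhibition at or above a set limit, with a fluorescence interference ratio between 0.5 and a set maximum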
A number is an active result; – = inactive; · = no result shown; + = active, no number; ! = not active in a repeat. A selection: hits, their analogues and other compounds. The true share with any hit is near 3.1%.

SMILES | CSN deneddyl inh | ATG4B inhibitor | MBD2 DNA inh | UHRF1 binding | rCAG binder | LEDGF integ inh | CSN deneddyl val | MMP-2 counter | Thrombin cntr
O=C(O)CN1C(=O)/C(=C\c2ccc(OC(=O)c3ccco3)cc2)SC1=S | 54 | – | – | – | – | – | 82 | – | 68
CCCCCCCCCCCCCCCC(O)C(N)CO (stereo unspecified) | 53 | – | – | – | – | – | – | – | –
Cc1cc(/C=C2\SC(=S)N(C)C2=O)c(C)n1-c1cccc(O)c1 | 37 | – | – | – | – | – | 71 | – | 94
CC1=NN(c2ccc(C(=O)OC(C)C)cc2)C(=O)/C1=C\C=C\c1ccco1 | – | – | – | – | – | – | · | · | ·
Nc1ccc(/C=C/C(=O)c2cccs2)cc1 | 40 | – | – | – | – | – | 72 | – | 32
COc1cc(NCCCCCCN)c2ncccc2c1OC | 86 | – | – | – | – | 40 | · | – | –
C[C@@H]1COc2cc(Br)ccc2S(=O)(=O)N1Cc1cn(CC2CCCCC2)nn1 | · | · | – | – | – | – | · | · | ·
C[C@H](O)[C@@H]1CN2CCc3ccc(N4CCOCC4)cc3[C@@H]2C[C@@H]1N(C)C(=O)c1ccccc1F | · | · | – | – | – | – | · | · | ·
COC1=CC(=Cc2c(N)n3nc(CC(=O)N4CCOCC4)sc3nc2=O)C=C(OC)C1=O | 88 | – | – | – | – | – | 94 | – | 83
CCOC(=O)/C(=C/C1=CC(=C/N(C)C)/C(=O)O1)C(C)=O | 93 | – | – | – | – | – | 121 | – | 82
Cc1ccc(N2C(=O)C(c3c(C)[nH]n(-c4ccccc4)c3=O)(C(F)(F)F)C3=C2CC(C)(C)CC3=O)cc1 (stereo unspecified) | – | – | – | – | – | – | · | · | ·
CCC/C(C#Cc1ccc(N(C)C)cc1)=C1/c2ccccc2C(=O)N1c1ccccc1 | 53 | – | – | – | – | – | + | -59 | –
O=C(Nc1cccc(-c2cnc3ccccc3n2)c1)c1cccc(NC(=O)c2ccco2)c1 | 41 | – | – | – | – | – | · | – | 17
O=C(Nc1ccc(Cl)cc1)Nc1nnc(CSCc2ccc(Cl)cc2)s1 | – | – | – | – | – | – | · | · | ·
CCN1C(=O)/C(=C\C=C2/C=CC=CN2CC)SC1=S | 53 | – | – | – | – | – | 61 | 23 | 63
COC(=O)[C@]12C[C@H](CC(=O)N3CCCCC3)C(=O)N(Cc3ccc4c(c3)OCO4)C1=C[C@H](C(C)(C)C)O[C@@H]2C | · | · | – | – | – | – | · | · | ·
COc1ccc(NS(=O)(=O)c2c(F)cccc2F)cc1S(=O)(=O)N1CCOCC1 | – | – | – | – | – | – | · | · | ·
N#C/C(=C/c1ccc(O)c(O)c1)c1nc2ccccc2[nH]1 | 124 | – | – | – | – | – | + | – | 55
Cc1ccc(CSCCC(=O)NCCC2=CCCCC2)cc1 | – | – | – | – | – | – | · | · | ·
S=c1[nH]nc(Cc2c[nH]c3ccccc23)o1 | – | – | – | – | – | – | · | · | ·
CCN1CCN(Cc2ccc(NC(=O)c3ccc(C)c(NC(=O)c4c[nH]c5cc(C(F)(F)F)ccc5c4=O)c3)cc2C(F)(F)F)CC1 | 78! | – | – | – | – | – | 90 | – | –
COC(=O)c1ccc(COc2ccc(/C=C(\C#N)c3nc4ccccc4[nH]3)cc2OC)o1 | 57 | – | – | – | – | – | – | – | 41
O=C(Nc1nc(-c2ccco2)c(-c2ccco2)s1)c1ccc(F)cc1F | 45 | – | – | – | – | – | 103 | – | –
O=S(=O)(c1ccc2ccccc2c1)N1CCCCCC1 | – | – | – | – | – | – | · | · | ·
COC(=O)c1cn(-c2ccc3c(c2)[C@]2(CC(=O)N(C)C2c2ccccc2)C(=O)N3CC(C)C)nn1 (stereo partly specified) | · | · | – | – | – | – | · | · | ·
SMILES | CSN deneddyl inh | ATG4B inhibitor | MBD2 DNA inh | UHRF1 binding | rCAG binder | LEDGF integ inh | CSN deneddyl val | MMP-2 counter | Thrombin cntr
Cc1cccc(N=C2NC(=O)/C(=C/c3cccs3)S2)c1 | – | – | – | – | – | – | · | · | ·
CC(OC(=O)/C(C#N)=C/c1ccc(N(C)C)cc1)C(=O)N(C)c1ccccc1 (stereo unspecified) | 71 | – | – | – | – | – | 62 | – | 73
COc1ccc(-c2cc(C(=O)N/N=C/c3cc(OC)c(OC)cc3OC)c3ccccc3n2)cc1 | – | – | – | – | – | – | · | · | ·
CC(C)N1CCc2c(sc(NC(=O)c3ccc(S(=O)(=O)N4CCc5ccccc54)cc3)c2C(N)=O)C1 | 47 | – | · | · | · | · | · | – | –
O=C(Nc1ccc(C2=NCCN2)cc1)c1ccc(C(=O)Nc2ccc(C3=NCCN3)cc2)c(Cl)c1 | 114 | – | – | – | – | – | – | 72 | –
CC(=O)N1CCN(CC(C)(C)NS(=O)(=O)c2ccccc2)CC1 | – | – | – | – | – | – | · | · | ·
COC(=O)C1CCN(S(=O)(=O)c2c(C)n(C)c(=O)n(C)c2=O)CC1 | – | – | – | – | – | – | · | · | ·
CCOC(=O)C1CCCN(C2=NC(=O)/C(=C/c3ccc(N(C)C)cc3)S2)C1 (stereo unspecified) | 114 | – | – | – | – | – | 171 | – | –
Cc1ccc(S(=O)c2ccc([N+](=O)[O-])c3nonc23)cc1 (stereo unspecified) | 42 | · | – | – | 63 | – | 83 | -50 | –
COc1ccc(N=Cc2c(O)c3ccccc3n2C(C)=O)cc1 | 61 | – | – | – | – | – | 50 | – | 56
CON(C)C(=O)CCN(Cc1ccccc1)C(=O)OC(C)(C)C | – | – | – | – | – | – | · | · | ·
Cc1sc2nc3c4ccccc4c(NCc4ccco4)nn3c(=O)c2c1C | 64 | – | – | – | – | – | 102 | – | –
COc1cc(NC(=O)CSc2nc3ccccc3cc2C)c(C(=O)O)cc1OC | – | – | – | – | – | – | · | · | ·
Cc1ccccc1Cn1cc(NC(=O)c2nn(C)cc2Cl)cn1 | – | – | – | – | – | – | · | · | ·
